Pf Dd2 growth – blocks growth of Plasmodium falciparum Dd2 parasites; P. falciparum Dd2 growth, SYBR Green, 72 h; hits give low values; activity change, % at 10 µM; actives 2.3% (n = 94,000); in the data active = activity change below about -80%; inconclusive = no clear call, values can overlap the other calls
IDH1 mut inh – IDH1 R132H (human) inhibition; inhibition, % at 10 µM; O75874; IDH1 R132H reductase, diaphorase/resazurin fluorescence, 60 min; actives 0.18% (n = 70,000); in the data active = inhibition above about 34%; inconclusive = no clear call, values can overlap the other calls; inactive = below about 11%;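 also: 0% = DMSO and 100% = no enzyme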
T cruzi growth-1 – T. cruzi proliferation inhibition; inhibition, % at 8.34 µM; actives 5.9% (n = 77,000); T. cruzi beta-gal in NIH3T3, GalScreen luminescence, 90 h; AID 624255;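 active = mean inhibition above about 93%, with at least 55% of replicates each passing it, limit read from the data, passing the limit was not always enough; inconclusive = only one of those two conditions holds; inactive = neither condition holds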
GASC1 inh – blocks human GASC-1 (KDM4C) demethylase activity. actives 0.15% (n = 96,000). inhibition, % at 12.5 µM. GST-KDM4C 2-372, H3K9me3 peptide, LANCE TR-FRET;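 active = mean replicate inhibition above about 25%, with at least 55% of replicates also reaching it, limit read from the data, passing the limit was not always enough; inconclusive = only one of those two conditions met; inactive = neither condition met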
Target sequence (Q9H3R0 2-372 limits assumed): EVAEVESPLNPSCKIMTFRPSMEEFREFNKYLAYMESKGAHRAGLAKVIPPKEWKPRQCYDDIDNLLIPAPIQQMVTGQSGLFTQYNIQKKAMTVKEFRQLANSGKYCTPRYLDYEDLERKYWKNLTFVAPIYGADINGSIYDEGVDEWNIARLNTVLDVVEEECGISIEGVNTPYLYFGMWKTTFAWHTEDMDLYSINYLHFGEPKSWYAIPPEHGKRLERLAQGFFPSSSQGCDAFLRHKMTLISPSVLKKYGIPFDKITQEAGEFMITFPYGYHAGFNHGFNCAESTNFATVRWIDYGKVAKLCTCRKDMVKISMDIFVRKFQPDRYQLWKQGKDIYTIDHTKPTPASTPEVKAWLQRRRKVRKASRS
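System: N-terminal GST-fused human GASC-1 (KDM4C) fragment, residues 2-372; amount: enzyme final amount 10 nM; incubation: reaction 30 min RT, detection step 1 h RT; medium: HEPES buffer, pH 7.5, plus ascorbate; technique: LANCE TR-FRET, Eu antibody, ULight-streptavidin, EDTA, ex 340 nm, em 618/671 nm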
T cruzi growth-2 – inhibitors of T. cruzi proliferation | shares compounds with T cruzi growth-1 | T. cruzi beta-gal in NIH3T3, GalScreen luminescence, 90 h | inhibition, % at 8.35 µM | actives 72% (n = 5,600) | AID 651739;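 active = mean replicate inhibition above about 95% and at least 55% of replicates individually reaching it, limit read from the data; inconclusive = only one of the two criteria is met; inactive = neither criterion is met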
T cruzi growth-3 – Trypanosoma cruzi proliferation inhibition; shares compounds with T cruzi growth-1; T. cruzi beta-gal in NIH3T3, GalScreen luminescence, 90 h; inhibition, % at 2.09 µM; actives 21% (n = 5,600); AID 651740;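 active = mean inhibition above about 95%, with at least 55% of replicates also reaching it, limit read from the data; inconclusive = meets just one of the two conditions; inactive = meets neither condition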;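 also: plate controls were neutral control median for no effect and positive control median for full effect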
3T3 cytotox – NIH/3T3 (mouse) viability loss | shares compounds with T cruzi growth-1 | cytotoxicity (signal decrease), % at 8.35 µM | NIH/3T3 viability, CellTiter-Glo ATP luminescence, 90 h | actives 14% (n = 5,600);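 active = mean signal decrease across replicates above about 35% based on untreated-well scatter, with enough replicates individually passing, limit read from the data; inconclusive = no rule stated though some were filed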;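 also: 0% = median of neutral control wells and 100% = median of positive control wells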
NIH3T3 tox 2 – NIH/3T3 (mouse) viability loss. AID 651744. actives 56% (n = 5,600). shares compounds with T cruzi growth-1. inhibition, % at 24.9 µM. NIH/3T3 viability, CellTiter-Glo ATP luminescence, 90 h;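 active = mean loss of cell viability signal at or above a set limit, and enough replicates individually reaching it; inconclusive = meets only the mean limit or only the replicate share; inactive = meets neither condition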;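 also: 0% = median of neutral control wells and 100% = median of positive control wells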
* hit, by the source's call; ? = inconclusive; . = not tested or not shown. Most compounds without a hit are left out; they make up all but 5.8% or so of the library.

SMILES	Pf Dd2 growth	IDH1 mut inh	T cruzi growth-1	GASC1 inh	T cruzi growth-2	T cruzi growth-3	3T3 cytotox	NIH3T3 tox 2
C[C@@H]1CN([C@@H](C)CO)S(=O)(=O)c2ccc(C#Cc3ccccc3F)cc2O[C@H]1CN(C)C(=O)Cc1cccnc1	-43	5	96*	-3	104*	36	34	73*
CNC(=O)CN(c1ccc(Br)c(C)c1)S(C)(=O)=O	.	0	.	.	.	.	.	.
CCC1=C/C(=C\N(C)c2ccccc2)C(=O)S1	.	1	.	.	.	.	.	.
C/C=C/c1ccc2c(c1)O[C@H](CN(C)C(=O)Nc1cccc(F)c1)[C@H](C)CN([C@@H](C)CO)S2(=O)=O	31	-5	93	-4	.	.	.	.
N#C[C@@H]1N[C@@H](CO)[C@@H]1c1ccc(C#Cc2ccc(F)cc2)cc1	7	.	103*	-1	105*	41	-4	-7
C[C@H]1CCCCO[C@@H](CN(C)C(=O)Nc2ccccc2)[C@@H](C)CN([C@@H](C)CO)C(=O)c2cc(NC(=O)NC3CCCCC3)ccc2O1	-21	.	98*	0	?	14	-9	-14
CC(C)=CCc1c(O)ccc2c(=O)c(-c3ccc(O)cc3)coc12	.	1	.	.	.	.	.	.
O=[N+]([O-])c1nn(-c2ccc(Cl)cc2)n(O)c1=NCc1ccccn1	.	0	.	.	.	.	.	.
Cc1ccc(S(=O)(=O)N(C)C[C@@H]2OCCCC[C@H](C)Oc3ccc(NS(=O)(=O)c4ccccc4)cc3C(=O)N([C@H](C)CO)C[C@@H]2C)cc1	-59	.	?	0	.	.	.	.
CC(=O)N(C)c1ccc(NC(=O)COc2ccc([N+](=O)[O-])cc2)cc1	.	0	.	.	.	.	.	.
Cc1noc(C)c1S(=O)(=O)Nc1ccc2c(c1)C(=O)N([C@@H](C)CO)C[C@@H](C)[C@H](CN(C)Cc1ccc(C(F)(F)F)cc1)OCCCC[C@H](C)O2	-53	13	90	-1	.	.	.	.
C[C@@H]1CN([C@H](C)CO)S(=O)(=O)c2ccc(C#CC3CC3)cc2O[C@H]1CN(C)C(=O)c1ccncc1	-50	0	93	5	.	.	.	.
Cc1ccc(S(=O)(=O)N(C)C[C@H]2OCCCC[C@H](C)Oc3ccc(NS(=O)(=O)c4ccc(Cl)cc4)cc3C(=O)N([C@@H](C)CO)C[C@@H]2C)cc1	-59	2	93*	1	109*	107*	-31	-29
C[C@@H]1CCCCO[C@@H](CN(C)S(=O)(=O)c2ccc(F)cc2)[C@@H](C)CN([C@@H](C)CO)C(=O)c2cc(NS(=O)(=O)c3ccc(Cl)cc3)ccc2O1	-73	5	103*	0	103*	74	3	53*
COc1ccc([N+](=O)[O-])cc1NC(=O)C1(c2ccc(OC)c(OC)c2)CCCCC1	.	0	.	.	.	.	.	.
COc1ccc(S(=O)(=O)N(C)C[C@H]2OCCCC[C@H](C)Oc3ccc(NC(=O)Nc4cccc5ccccc45)cc3C(=O)N([C@@H](C)CO)C[C@@H]2C)cc1	-71	.	75	-4	.	.	.	.
C[C@H]1CN([C@@H](C)CO)S(=O)(=O)c2ccc(C#CC3CC3)cc2O[C@H]1CN(C)C(=O)C1CCCCC1	-38	.	100*	1	106*	84	13	51*
C[C@@H]1CN([C@H](C)CO)S(=O)(=O)c2ccc(C#Cc3ccc(F)cc3)cc2O[C@H]1CN(C)S(=O)(=O)c1ccc(F)cc1	-34	-3	110*	0	98*	110*	41*	55*
C[C@H](CO)N1C[C@H](C)[C@H](CN(C)Cc2cccnc2)Oc2cc(C#CCN(C)C)ccc2S1(=O)=O	-20	0	91*	2	95*	77	24	?
O=C(C1CCCC1)N1CCCCN2[C@H](CO)[C@@H](c3ccc(C#CC4(O)CCCC4)cc3)[C@H]2C1	-13	.	104*	.	-5	20	6	19
c1cc(-c2nn[nH]n2)ccc1OCc1nn[nH]n1	.	0	.	.	.	.	.	.
CC(=O)Nc1ccc(NC(=O)CN(c2cccc(C(F)(F)F)c2)S(C)(=O)=O)cc1	.	0	.	.	.	.	.	.
C[C@@H]1CN([C@H](C)CO)C(=O)Cc2cc(NC(=O)Cc3cn(C)c4ccccc34)ccc2O[C@H]1CN(C)Cc1ccc(Cl)c(Cl)c1	-55	0	?	-2	98*	86	18	43*
C[C@@H]1CN([C@@H](C)CO)C(=O)c2cc(NC(=O)Nc3cccc4ccccc34)ccc2O[C@@H](C)CCCCO[C@@H]1CN(C)Cc1ccc(C(F)(F)F)cc1	-88*	.	?	-4	107*	111*	2	20
Cc1ccccc1S(=O)(=O)N1CCCCN2[C@H](C1)[C@H](c1ccc(-c3ccccc3)cc1)[C@@H]2CO	2	.	107*	.	102*	75	0	48*
SMILES	Pf Dd2 growth	IDH1 mut inh	T cruzi growth-1	GASC1 inh	T cruzi growth-2	T cruzi growth-3	3T3 cytotox	NIH3T3 tox 2
C[C@@H]1CCCCO[C@@H](CN(C)CC2CCCCC2)[C@H](C)CN([C@H](C)CO)C(=O)c2cc(NC(=O)NC3CCCCC3)ccc2O1	-73	0	106*	-1	104*	84	3	107*
Cc1ccc(S(=O)(=O)N(C)C[C@@H]2OCCCC[C@H](C)Oc3ccc(NC(=O)Cc4ccccc4)cc3C(=O)N([C@H](C)CO)C[C@@H]2C)cc1	-76	.	112*	-1	101*	30	-21	?
CS(=O)(=O)CCC(C(=O)Nc1cccc2ncccc12)N1C(=O)c2cc(Cl)c(Cl)cc2C1=O (stereo unspecified)	.	0	.	.	.	.	.	.
CC(C)CC#Cc1ccc2c(c1)O[C@@H](CN(C)CC1CCCC1)[C@H](C)CN([C@@H](C)CO)S2(=O)=O	-70	.	.	1	.	.	.	.
O=C(COc1cccc2ccccc12)Nc1cc(C(=O)O)cc(C(=O)O)c1	.	0	.	.	.	.	.	.
COc1cccc(NC(=O)N(C)C[C@H]2Oc3ncc(C#Cc4ccc(F)cc4)cc3C(=O)N([C@H](C)CO)C[C@H]2C)c1	-2	.	41	-2	.	.	.	.
C[C@@H]1CCCCO[C@@H](CN(C)C(=O)Nc2ccc(C(F)(F)F)cc2)[C@@H](C)CN([C@H](C)CO)C(=O)c2cc(NC(=O)Cc3ccccc3)ccc2O1	-5	.	?	-2	108*	35	6	19
C[C@@H]1CCCCO[C@H](CN(C)C(=O)Nc2ccc(F)cc2)[C@H](C)CN([C@@H](C)CO)C(=O)c2cc(NC(=O)Nc3ccc(C(F)(F)F)cc3)ccc2O1	-38	2	97*	-1	102*	115*	22	16
COc1ccc(S(=O)(=O)Nc2ccc3c(c2)C(=O)N([C@H](C)CO)C[C@H](C)[C@@H](CN(C)S(=O)(=O)c2cccs2)OCCCC[C@H](C)O3)cc1	-38	.	42	11	.	.	.	.
